Only some compounds are listed: those with a hit (about 5.5% of all), similar ones and a draw of the others.
HePTP inh: human HePTP phosphatase inhibition. hit rate 0.64% among 110,000. recombinant HePTP phosphatase activity, OD absorbance. P35236. inhibition, % at 20 µM; in the data active = inhibition above about 50%;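 also: plate controls were vehicle for no effect and reference inhibitor for full effect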
PostGolgi ctrl: yeast control strain growth, post-Golgi counter-screen; efflux-deficient yeast background strain, growth absorbance A615, 16 h; inhibition, % at 10 µM; hit rate 5% among 98,000
PLAP activator: activators of human placental alkaline phosphatase; purified PLAP enzyme, luminescent substrate read-out; hits give high values; activation fold at 20 µM; hit rate 1.2% among 96,000; in the data active = activation fold above about 2
Target sequence (P05187 whole entry, looked up): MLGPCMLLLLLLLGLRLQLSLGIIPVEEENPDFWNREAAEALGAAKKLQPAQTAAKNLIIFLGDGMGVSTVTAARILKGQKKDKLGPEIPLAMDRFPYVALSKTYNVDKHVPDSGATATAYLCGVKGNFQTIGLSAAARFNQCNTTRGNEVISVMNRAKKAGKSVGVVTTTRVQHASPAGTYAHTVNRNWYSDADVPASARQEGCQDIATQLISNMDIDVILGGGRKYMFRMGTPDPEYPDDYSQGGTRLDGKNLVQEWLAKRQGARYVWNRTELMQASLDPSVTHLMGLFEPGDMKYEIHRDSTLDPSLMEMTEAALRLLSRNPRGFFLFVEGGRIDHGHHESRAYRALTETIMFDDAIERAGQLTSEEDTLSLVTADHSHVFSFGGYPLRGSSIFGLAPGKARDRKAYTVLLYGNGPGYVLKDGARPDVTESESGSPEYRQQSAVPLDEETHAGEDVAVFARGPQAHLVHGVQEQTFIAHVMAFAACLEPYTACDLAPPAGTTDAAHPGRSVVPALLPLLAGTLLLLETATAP
tolC growth inh: blocks growth of E. coli BW25113 tolC mutant; OD615; growth inhibition, % at 10 µM (by protocol); hit rate 2.2% among 65,000;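 active = growth inhibition at or above a cutoff equal to the mean over every tested compound plus 3 SD, cut at about 60% in these data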;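 also: growth measured after 20 h incubation at 37 °C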
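Material: E. coli BW25113 ΔtolC::kan, tolC deletion mutant strain. Measure: percent growth inhibition. Schedule: 37 °C, 20 h exposure. Doses: single-point testing at 10 µM. Signal: A615 absorbance measurement. Buffer or medium: kanamycin-containing LB broth (50 µg/mL).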
PostGolgi yeast: growth inhibition of a yeast mutant, post-Golgi transport screen | hit rate 0.9% among 98,000 | inhibition, % at 10 µM | post-Golgi transport phenotypic cell assay | AID 739;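 also: yeast cells grown in 1536-well plates; yeast grown about 18 h at 30C before absorbance read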
E coli WT exp: blocks growth of wild type E. coli BW25113; hit rate 0.15% among 98,000; AID 710; growth inhibition, % at 100 µM; OD600 absorbance;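 active = growth inhibition above about 50% at one test dose, limit read from the data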;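 also: growth measured after 20 h incubation at 37 °C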
The depositor's hits bear a star. Rule as the data show it, unless noted: active = inhibition above about 30%; inactive = the rest.

What do the screens show for `CCC(C)(C)n1nnnc1C(c1cc2ccc(C)cc2[nH]c1=O)N(Cc1cccnc1)Cc1ccco1` (stereo not given)?
HePTP inh: 5.0; PostGolgi ctrl: 23.9; PLAP activator: 1.5; tolC growth inh: 70.9*; PostGolgi yeast: -3.2; E coli WT exp: -9.0

What do the screens show for `CC1CCCN(C(=O)COC(=O)c2n[nH]c3ccccc23)C1` (stereo not given)?
HePTP inh: -3.0; PostGolgi ctrl: 3.6; PLAP activator: 2*; tolC growth inh: 3.0; PostGolgi yeast: 3.5; E coli WT exp: 3.0

How did Cc1cc(C)n(-c2nc3nonc3nc2Nc2cccc(C(F)(F)F)c2)n1 do in these assays?
HePTP inh: -1.0

What do the screens show for `Cc1ccc(-c2cc(-c3ccccc3O)[nH]n2)cc1`?
HePTP inh: -6.8

What do the screens show for `COc1cc(NC(=O)CN(c2ccc(C)cc2)S(=O)(=O)c2c(C)n[nH]c2C)cc(OC)c1`?
HePTP inh: 42.5; PostGolgi ctrl: 3.2; PLAP activator: 1.6; tolC growth inh: 17.2; PostGolgi yeast: -11.5; E coli WT exp: -9.0

What do the screens show for `Cc1ccc(OCCN2CCN(C(=O)CCC(=O)Nc3nnc(C)s3)CC2)cc1`?
HePTP inh: 14.4; PostGolgi ctrl: 5.0; tolC growth inh: -5.1; PostGolgi yeast: 1.1; E coli WT exp: -5.0

What do the screens show for `CCOC(=O)c1cc2sc(C)cc2n1CC(=O)Nc1cccc(C)c1C`?
HePTP inh: -2.6; PostGolgi ctrl: 10.9; tolC growth inh: -0.3; PostGolgi yeast: 4.2; E coli WT exp: -13.0

How did CCCn1nc(NS(C)(=O)=O)c2cc3cccc(C)c3nc21 do in these assays?
HePTP inh: -10.4; PostGolgi ctrl: 35.9*; PLAP activator: 1.3; tolC growth inh: 13.8; PostGolgi yeast: 0.0; E coli WT exp: 1.0

What do the screens show for `COc1ccc(N2C(=O)C(Cl)=C(N3CCN(C)CC3)C2=O)cc1`?
HePTP inh: -3.0

What do the screens show for `O=C(Cn1cnc([N+](=O)[O-])n1)NCc1ccccc1`?
PostGolgi ctrl: 4.0; PLAP activator: 1; PostGolgi yeast: -1.0; E coli WT exp: 5.0

What do the screens show for `N#Cc1c(N)nc2c(c1-c1ccc(Br)s1)CCCCCC2`?
HePTP inh: 5.2

Results for Fc1ccccc1OCCSc1nc2ccc(Br)cc2[nH]1 ?
HePTP inh: -5.2

How did O=C(c1sc2ccccc2c1Cl)N(Cc1ccccc1Cl)C1CCS(=O)(=O)C1 (stereo not given) do in these assays?
PostGolgi ctrl: 30.9*; PLAP activator: 1.1; PostGolgi yeast: 6.4; E coli WT exp: -10.0

How did O=C(c1cn(-c2ccccc2)nc1-c1cccs1)N1CCN(c2ccccc2)CC1 do in these assays?
PostGolgi ctrl: 44.1*; PLAP activator: 1.3; PostGolgi yeast: -1.3; E coli WT exp: -18.0

What do the screens show for `COc1ccc(CC(=O)Nc2ccc(Br)cc2C)cc1OC`?
HePTP inh: 2.1

Results for CCCCS(=O)(=O)CC(O)COc1ccc(Cl)cc1 (stereo not given) ?
HePTP inh: -28.1

What do the screens show for `COc1cccc(CNCCc2c[nH]c3ccccc23)c1OCc1ccc(F)cc1`?
PostGolgi ctrl: 80.8*; PLAP activator: 1.6; PostGolgi yeast: 93.0*; E coli WT exp: 25.0

How did CCOC(=O)CN1C(=O)C(Sc2n[nH]c(-c3ccccc3)n2)CCc2ccccc21 (stereo not given) do in these assays?
PostGolgi ctrl: 0.1; PLAP activator: 2*; PostGolgi yeast: 4.8; E coli WT exp: 4.0

How did COC(=O)c1c(-c2ccccc2Cl)csc1NC(=O)CCC(=O)O do in these assays?
HePTP inh: -12.6

How did Cc1cc2nc(SCC(=O)N(C)C)c3c(c2cc1C)CCCC3 do in these assays?
PostGolgi ctrl: 30.9*; PLAP activator: 1.2; PostGolgi yeast: 0.3; E coli WT exp: 7.0

How did CCCCOC(=O)c1ccc(NC(=O)CSCc2n[nH]c(=O)[nH]2)cc1 do in these assays?
HePTP inh: 0.8; PostGolgi ctrl: 9.4; PLAP activator: 2.1*; tolC growth inh: -8.6; PostGolgi yeast: 6.1; E coli WT exp: 3.0

Results for CCCC(=O)Nn1cnc2c(c1=O)C1(CCCCC1)Cc1ccccc1-2 ?
PostGolgi ctrl: 34.8*; PLAP activator: 1.2; PostGolgi yeast: -1.5; E coli WT exp: 4.0

Results for Cc1[nH]n(-c2ccccc2)c(=O)c1/C=N/Nc1nncc(-c2ccccc2)n1 ?
PostGolgi ctrl: 4.8; PLAP activator: 1.4; PostGolgi yeast: 3.9; E coli WT exp: 93.0*

How did Nn1c(SCc2nc3ccccc3[nH]2)nnc1-c1cccnc1 do in these assays?
HePTP inh: 3.2; PostGolgi ctrl: -7.6; PLAP activator: 2*; tolC growth inh: -3.6; PostGolgi yeast: -7.6; E coli WT exp: 3.0

What do the screens show for `Cc1ccc(C(C)C)c(OCC(=O)Nc2ccc(-c3nc4ncccc4o3)cc2)c1`?
HePTP inh: 5.6

How did CCOC(=O)c1c(C(C)(C)C)oc2ccc(O)cc12 do in these assays?
PostGolgi ctrl: 52.4*; PLAP activator: 1.2; PostGolgi yeast: 10.4; E coli WT exp: 12.0

How did Cc1ccc(N2C(=O)C3C(C2=O)C2C=CC3C23CC3)cc1Cl (stereo not given) do in these assays?
HePTP inh: -2.5

Results for Cc1nc2ccc(NS(=O)(=O)c3c(C)c(C)cc(C)c3C)cc2s1 ?
PostGolgi ctrl: 36.4*; PLAP activator: 1.2; PostGolgi yeast: 10.1; E coli WT exp: 3.0

What do the screens show for `Brc1ccc(-c2cn3c(n2)CCc2ccc4cccnc4c2-3)cc1`?
PostGolgi ctrl: 59.1*; PLAP activator: 1.1; PostGolgi yeast: 51.6*; E coli WT exp: -4.0

Results for Cc1ccc2c(c1)c1ncnc(N3CCOCC3)c1n2C ?
HePTP inh: 4.2; PostGolgi ctrl: 36.2*; PLAP activator: 0.8; tolC growth inh: 12.4; PostGolgi yeast: 19.7; E coli WT exp: -2.0

Results for O=S(=O)(Nc1ccc(O)c2ccccc12)c1cc(Cl)ccc1Cl ?
HePTP inh: 0.2

Results for Cc1csc(SCC(=O)NCc2cccs2)n1 ?
HePTP inh: 9.3; PostGolgi ctrl: 38.3*; PLAP activator: 1.1; tolC growth inh: -5.3; PostGolgi yeast: 1.9; E coli WT exp: 12.0

How did CCc1nnc(NC(=O)CN2CCN(Cc3ccccc3)CC2)s1 do in these assays?
HePTP inh: -1.7

How did CCCOc1cccc(C(=O)Nc2nc(-c3ccc(F)cc3F)cs2)c1 do in these assays?
HePTP inh: 94.9*

Results for COc1cccc(-c2nnc(SCc3nc4ccccc4[nH]3)n2N)c1 ?
HePTP inh: 6.8; PostGolgi ctrl: 10.1; PLAP activator: 1.3; tolC growth inh: 13.6; PostGolgi yeast: 11.2; E coli WT exp: 18.0

Results for Oc1ccc(Cl)cc1-c1cc(-c2ccco2)[nH]n1 ?
PostGolgi ctrl: 46.1*; PLAP activator: 1.5; PostGolgi yeast: 4.4; E coli WT exp: 16.0

How did Cc1nn(C)c(C)c1S(=O)(=O)N(CC(=O)NC1CCCCCC1)c1ccc(C(C)C)cc1 do in these assays?
PostGolgi ctrl: -6.8; PLAP activator: 0.8; PostGolgi yeast: -18.9; E coli WT exp: 1.0

Results for Cc1ccc(NC(=O)COc2ccc3ccccc3c2)cc1Cl ?
HePTP inh: -3.1

What do the screens show for `CCOC(=O)c1c(-c2ccc(C)c(C)c2)csc1NC(=O)C1CC=CCC1C(=O)O` (stereo not given)?
PostGolgi ctrl: 33.3*; PLAP activator: 1.5; PostGolgi yeast: -1.6; E coli WT exp: 2.0

Source: PubChem (several laboratories)
